# ChEMBL document CHEMBL4513216, “Probing the Open Global Health Chemical Diversity Library for Multistage-Active Starting Points for Next-Generation Antimalarials” (ACS Infect Dis, 2020)
# Test: Toxicity liver stage against HepG2, at 10uM
# Format: cell-based
# Parameters: test concentration 10 uM, cell line HepG2-A16-CD81EGFP
# Conditions: human, HepG2-A16-CD81EGFP cells; read-out: INHIBITION
# Procedure, shortened: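 Uninfected HepG2-A16-CD81EGFP cells, 3 × 10^3 per well, 1536-well, plated on prespotted compound at 10 μM final, parasite-free screening media added to match infected plates; puromycin 10 μM positive, DMSO 0.5% negative; run in parallel with 48 h PbLuc assay at 37 °C, 5% CO2; viability by CellTiter-Glo luminescence, normalized to controls.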
row,SMILES,cytotoxicity at 10 µM
1,Cc1ccc(S(=O)(=O)NC(=O)CCc2ccco2)cc1N(C)C,-0.845%
2,Cc1ccnc(NC(=O)C2CCN(CCCn3ccnc3C)CC2)c1,-58.2%
3,COc1ccc(CN2CCC(C(N)=O)C2)c(Br)c1OC (stereo not given),5.15%
4,CC(c1ccc(Cl)cc1)N1CCN(CCNS(C)(=O)=O)CC1 (stereo not given),-15.3%
5,CCOCC1CN(C(=O)COc2ccccc2)Cc2cn(C)nc21 (stereo not given),9.08%
6,O=C(CCC(=O)c1ccccc1)NC1(C(=O)NCC2CC2)CCCC1,2.26%
7,Cc1cnn(CC2CN(CCCc3nc4ccccc4o3)CCO2)c1 (stereo not given),-2.45%
8,N[C@H]1CN(C(=O)CCCc2ccc(F)cc2)C[C@@H]1C1CC1,-2.45%
9,COCCN(C)C(=O)c1ccc2onc(-c3coc(C)n3)c2c1,-144%
10,CC(C)N(C)CC(=O)Nc1nccn1Cc1ccccc1Cl,0.0646%
11,COc1ccc(NC(=O)N(CC2CCOC2)C2CC2)cn1 (stereo not given),-6.95%
12,CC(NC(=O)NCCCn1cncn1)c1ccc2c(c1)OCCO2 (stereo not given),-6.85%
13,COCCCNC(=O)CN1CCC(c2ccccc2)C1 (stereo not given),20.3%
14,COc1ccc(NCc2c[nH]nc2-c2cccnc2)cc1,-16.8%
15,Cn1cnc(S(=O)(=O)N2CC3(CCN(CC4CC4)C3)C2)c1,-99.2%
16,Cc1ccc(-c2nc(CN3CCN(S(=O)(=O)N(C)C)CC3)cs2)o1,6.81%
17,CCc1cc(N[C@@H](CC(C)C)C(N)=O)n2nc(C)c(C)c2n1,7.33%
18,Cc1cccc(CN2CCC3(CCC(CC(=O)N(C)C)CC3)CC2)n1,-113%
19,CCC(C)(NCC(=O)NC(=O)NC)c1nccs1 (stereo not given),7.77%
20,CS(=O)(=O)N1CCCCC1CCc1ccc(O)cc1 (stereo not given),-0.311%
21,COCCN(Cc1ccccn1)C(=O)Nc1cccnc1-n1cccn1,1.06%
22,CCN(CC)CCNCc1cc(O)c2cc(C)ccc2n1,0.749%

row,SMILES,cytotoxicity at 10 µM
1,O=C(O)c1cccnc1CN(Cc1ccsc1)C1CC1,3.7%
2,Cn1ccc(-c2cc(C(=O)N3CCC(O)CC3)c3ccccn23)n1,-98.3%
3,COc1cccc(CNCC2CCN(CC(C)O)CC2)c1OC (stereo not given),-0.191%
4,CC(SCCNS(=O)(=O)c1cnn(C)c1)c1cccc(F)c1 (stereo not given),17.3%
5,COc1ccc(C2CCCN2C(=O)NCCn2ccnc2)cc1 (stereo not given),-9.13%
6,Cc1nc(C)c(CN2CCOC(Cc3ccccc3Cl)C2)nc1C (stereo not given),5.32%
7,Cc1cc(C(=O)N2C[C@@H]3OCCN(CCN4CCCC4)[C@@H]3C2)c(C)o1,-74.8%
8,O=C(C1CCOCC1)N1C[C@@H]2[C@@H](C1)OCC(=O)N2CC1CC1,2.29%
9,Oc1ccc(Cl)cc1CNCc1cccc(C(F)(F)F)c1,-6.13%
10,Cc1cc(C)n(CC2CN(c3cnc4ccccc4n3)CCO2)n1 (stereo not given),-2.42%
11,CCc1nnc(CNCC2CCCN2c2cccnn2)o1 (stereo not given),-10.7%
12,CC(C)COC[C@H]1CC[C@H]2[C@H](CCN2C(=O)c2ccncc2F)O1,-0.171%
13,COc1ccc2c(c1)OCC(Cc1cnc(N)c(C)c1)C2 (stereo not given),-1.23%
14,CN(C)S(=O)(=O)N1CC(c2nc(N)ncc2-c2ccc(F)cc2)C1,-4.64%
15,Cc1noc(C)c1CNCC1(COc2cccnc2)C[C@@H](O)[C@@H](O)C1 (stereo not given in full),-2.36%
16,CC(C)(CNC(=O)C1CCCCN1S(C)(=O)=O)N1CCOCC1 (stereo not given),-7.15%
17,Fc1cnc(N2CC3(CCN(CC4CC4)C3)C2)nc1,-2.73%
18,O=C(NCCc1cccc(Cl)c1)C1CCOCC1,-8.47%
19,Fc1ccc(CN2CCC3(CCCN(c4nncs4)C3)C2)cc1 (stereo not given),-141%
20,Cc1cnc(C(C)(C)NC(=O)NCc2cccnc2OC(C)C)s1,8.46%
21,O=C(N1CCCO1)[C@@]12CCO[C@@H]1CCN(Cc1ccc(F)cc1)C2,-6.1%
22,c1cncc(C2COC3(CCN(Cc4nccs4)CC3)C2)c1 (stereo not given),1.7%

row,SMILES,cytotoxicity at 10 µM
1,CCOCCNC(=O)c1cc(COc2cncc(Cl)c2)on1,7.62%
2,CCN1CCN(C2CCN(Cc3nc(-c4ccoc4)no3)CC2)C1=O,-7.39%
3,CCCc1nc(C)c(C(=O)NCCN2CCN(CC)CC2)s1,-10.6%
4,COCC(=O)N1CC[C@]2(O)CCN(C(=O)CCc3ccsc3)C[C@@H]2C1,0.689%
5,O=C(c1cc(F)ccc1O)N1CCN(C2CCOCC2)CC1,-4.9%
6,O=C(c1ccc(S(=O)(=O)NCC(F)F)cc1)N1C[C@H]2CNC[C@H]2C1,-13%
7,C=C(C)CN1CCN(Cc2nccn2C)C(C)C1 (stereo not given),-14.6%
8,Cc1nc(O)cc(C2CCN(Cc3cccc(F)c3F)C2)n1 (stereo not given),-1.19%
9,CCOc1ccccc1-c1noc(CN2CCN(CCOC)CC2)n1,-4.9%
10,Cc1nc(CCC(=O)N2Cc3cnc(-c4ccccc4)nc3C2)n[nH]1,-0.227%
11,Cc1nnc(N2CCCC2)c(C(N)=O)c1C,7.19%
12,CC(=O)NCC[C@H]1CC(C)(C)Oc2ccccc21,-0.363%
13,CCn1c(C)nnc1SCCNc1nc(C)nc2ncccc12,0.194%
14,Cc1csc(C2CCCCN2C(=O)c2cnn3ccc(C)nc23)n1 (stereo not given),-5.85%
15,CCS(=O)(=O)N1CCc2c(COCCN(C)C)cncc2C1,-104%
16,COc1cc2c(cc1CN1CCc3sccc3C1C)OCCO2 (stereo not given),8.92%
17,N#Cc1cccc(C(=O)N2C[C@H](CO)C[C@H](CN3CCCC3)C2)c1,-1.04%
18,CCOC(=O)CNC(=O)c1cc2n(n1)CCCO2,1.43%
19,Cc1nc2cc(O)nn2c(C)c1CCC(=O)N(C)CCC(C)C,-146%
20,Cc1cccc(CN2C[C@@H]3COC[C@]3(CNC(=O)c3ccno3)C2)n1,3.84%
21,COc1ccc2[nH]c(=O)c(CN(C)C(C)c3ccccn3)cc2c1 (stereo not given),2.76%
22,O=C1CC(c2ccc3c(c2)OCO3)c2cn[nH]c2N1 (stereo not given),13.3%

row,SMILES,cytotoxicity at 10 µM
1,CC(C(=O)N1CCCCCC1)N1CCN(Cc2nccn2C)CC1 (stereo not given),-5.28%
2,CCc1nc(C2CCCN2CC(=O)NCCOc2ccccc2)no1 (stereo not given),-16.4%
3,O=C(CC1CC1)NC[C@]12COC[C@H]1CN(c1ncccn1)C2,-142%
4,O=C(CCC1CCN(C(=O)c2cc[nH]c2)CC1)NCc1cccc(Cl)c1,-2.11%
5,Clc1ccc(N2CCC(OCC3CCCCO3)CC2)nc1 (stereo not given),-1.8%
6,CNC(=O)c1ccc(CNC(=O)NCCN(C)C2CCCC2)cc1,-7.66%
7,O=C1N(CCCc2ccccc2)CCCC1(O)CN1CCC(CO)CC1 (stereo not given),-10.5%
8,COCCCN1CC2(CCC1=O)CCN(Cc1cc(C(C)C)no1)CC2,-2.1%
9,COc1c(NS(=O)(=O)c2cc(C)ccc2C)c(C)nn1C,0.259%
10,Cc1cccc(N(C)S(=O)(=O)c2cc(C(=O)O)cs2)c1,-6.12%
11,Cc1cc(NC(=O)COC(=O)c2ccc(F)cc2Br)n(C)n1,6.03%
12,CCCc1n[nH]c(C2CN(C(=O)CCn3ccccc3=O)CCO2)n1 (stereo not given),-0.438%
13,COc1ncc(C(=O)N2CCC3(CC2)C(=O)Nc2ccccc23)cn1,-140%
14,Cc1cc(CN2C[C@@H](C)[C@@]3(CCN(CC(=O)N(C)C)C3=O)C2)oc1C,9.94%
15,CC(C)(C)c1nccc(N2CCC(OCCN3CCCCC3)C2)n1 (stereo not given),-53.7%
16,CCn1cc(NC(=O)c2cccc(CN3C[C@@H](C)O[C@@H](C)C3)c2)nn1,1.31%
17,CCS(=O)(=O)N1CCc2ccc(NC(=O)Nc3ccc(F)cc3F)cc21,51.2%
18,COCCOc1ccnc(-c2noc([C@@H]3CCCN3C(C)C)n2)c1,-12.7%
19,Cc1cc(-n2cncn2)ccc1C(=O)Nc1ccc(N2CCCC2)cn1,7.26%
20,CCCNC(=O)Nc1cccc2c1CCN(S(C)(=O)=O)C2,-7.92%
21,COCC1CC2(CCN(Cc3ccc(OC)cc3)CC2)CN1C(C)C (stereo not given),-3.68%
22,CN(CCc1ccccn1)c1cnn(C)c(=O)c1Br,-5.03%

row,SMILES,cytotoxicity at 10 µM
1,COc1ccc(N(Cc2ccco2)C(=O)C2CCOC2)cc1F (stereo not given),-10.8%
2,Cc1cc(CN2CCN(C(=O)c3sccc3C3CC3)CC2)on1,4.69%
3,CN(CC(=O)NC(N)=O)CC1(c2ccc(Br)cc2)CC1,0.913%
4,Cn1cnc(S(=O)(=O)NCC2(O)CCc3ccccc32)c1 (stereo not given),11.6%
5,COCCN1CCC(CN(CC2CCCO2)C(=O)CCNC(C)=O)CC1 (stereo not given),-5.99%
6,NC(=O)c1cnc(NC(=O)CCc2ccco2)c(Cl)c1,3.42%
7,CN(Cc1ccncc1)C(CO)c1cccc(F)c1 (stereo not given),2.35%
8,O=C(NC1CCCN(c2ccc(OC(F)F)cc2)C1)c1cc[nH]n1 (stereo not given),3.65%
9,CC(=O)Nc1ccc(Cl)c(C(=O)N(C)C(C)c2ccncn2)c1 (stereo not given),-42.6%
10,O=C(NC1CC(=O)N(Cc2cccc(F)c2)C1)c1ccncc1 (stereo not given),-7.41%
11,CC(C)n1cnnc1CNC(=O)c1cnn(Cc2ccccc2)c1,0.536%
12,COc1cccc(CC(=O)N2CC[C@@H]3NC(=O)CC[C@@H]32)c1,-4.04%
13,Cc1ccc(NC2CCN(C(=O)c3cccnc3O)CC2)nn1,-27.6%
14,CC(C)c1noc(CS(=O)(=O)CC(=O)NCCOc2ccccc2)n1,-10%
15,CCN(Cc1ccccc1)c1ncnc2c(C)nn(CC)c12,-2.48%
16,Cc1cc2nc(-c3cn(C4CCNCC4)nn3)[nH]c2cc1C,-8.1%
17,CC(=O)N1CCC(c2cnc(NC3CCOCC3)cn2)CC1,-3.73%
18,Cc1nc2c(c(NCC(O)c3ccccc3Cl)n1)CCNCC2 (stereo not given),-2.88%
19,CC(C)Cc1noc(CNc2ccccc2CC(=O)N(C)C)n1,0.489%
20,Cc1cnc(N2CCC3(CC2)CC(N(C)Cc2ccncc2)C3)nc1,8.73%
21,Cn1cc(NC(=O)N2CCCC2c2ccccn2)ccc1=O (stereo not given),-3.83%
22,Cn1cccc1C(=O)NC[C@H]1C[C@@H]2CN(C(=O)c3ccno3)C[C@H]2O1,0.903%
